Screening data (PubChem)
Compounds with a hit are over-represented: about 2.2% of the library has one in this group of screens.
PERK inh – inhibitors of human PERK kinase; Q9NZJ5; CHO PERK-DD fusion, SEAP luminescence translation reporter; inhibition, % at 5.6 µM; hit rate 0.17% among 220,000; AID 1416;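 active means inhibition above the mean inhibition of all tested compounds plus 3 SD, set separately per screening campaign, cut at about 2.9% in these data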;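 further: PERK kinase domain activated by AP20187 dimerizer at 100 nM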
Calb biofilm kill – mixture kills Candida albicans biofilm cells | inhibition, % at 7.6 µM | C. albicans biofilm persisters + clotrimazole, fluorescence viability; primary screen in compound mixtures of four per well | hit rate 0.02% among 120,000;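 active means inhibition above 30.3% in the primary screen of four-compound pools, then above 30% when the compound was retested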;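 further: compounds exposed to preformed 24 h biofilms for 48 h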
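Test system: C. albicans biofilms. Buffer or medium: RPMI/MOPS medium, pH 7.0. Timing: 48 h compound exposure at 37 °C. Technique: Alamar Blue fluorescence. Evaluation: percent inhibition of biofilm viability.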
Hck Nef HTS – human Hck-Nef kinase inhibition | Recombinant Hck-YEEI plus Nef, Z-Lyte FRET kinase assay | hit rate 0.68% among 220,000 | inhibition, % at 20 µM | P08631 | AID 463187;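 active means Hck-Nef kinase inhibition above about 50%, limit read from the data; inactive means inhibition below that limit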
14-3-3 Bad PPI – disrupts binding of bovine 14-3-3 zeta to phospho-Bad peptide; hit rate 0.71% among 220,000; inhibition, % at 21.7 µM; TR-FRET 14-3-3zeta/Dy647-pBad peptide displacement, 1 h;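 active means inhibition above about 70%, limit read from the data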
eIF4E 4G PPI – blocks eIF4E binding to eIF4G. TR-FRET eIF4E-eIF4GI(517-606) binding, 2 h. hit rate 0.37% among 220,000. inhibition, % at 21.7 µM. P63073+Q04637;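 active means inhibition above about 30%, limit read from the data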
p97 ATPase inh – human p97 ATPase inhibition | recombinant p97 ATPase, Kinase-Glo ATP luminescence, 3 h | inhibition, % at 8 µM | hit rate 0.42% among 220,000 | AID 1481; in the data active means inhibition above about 15%
Target sequence (P55072 whole entry, looked up): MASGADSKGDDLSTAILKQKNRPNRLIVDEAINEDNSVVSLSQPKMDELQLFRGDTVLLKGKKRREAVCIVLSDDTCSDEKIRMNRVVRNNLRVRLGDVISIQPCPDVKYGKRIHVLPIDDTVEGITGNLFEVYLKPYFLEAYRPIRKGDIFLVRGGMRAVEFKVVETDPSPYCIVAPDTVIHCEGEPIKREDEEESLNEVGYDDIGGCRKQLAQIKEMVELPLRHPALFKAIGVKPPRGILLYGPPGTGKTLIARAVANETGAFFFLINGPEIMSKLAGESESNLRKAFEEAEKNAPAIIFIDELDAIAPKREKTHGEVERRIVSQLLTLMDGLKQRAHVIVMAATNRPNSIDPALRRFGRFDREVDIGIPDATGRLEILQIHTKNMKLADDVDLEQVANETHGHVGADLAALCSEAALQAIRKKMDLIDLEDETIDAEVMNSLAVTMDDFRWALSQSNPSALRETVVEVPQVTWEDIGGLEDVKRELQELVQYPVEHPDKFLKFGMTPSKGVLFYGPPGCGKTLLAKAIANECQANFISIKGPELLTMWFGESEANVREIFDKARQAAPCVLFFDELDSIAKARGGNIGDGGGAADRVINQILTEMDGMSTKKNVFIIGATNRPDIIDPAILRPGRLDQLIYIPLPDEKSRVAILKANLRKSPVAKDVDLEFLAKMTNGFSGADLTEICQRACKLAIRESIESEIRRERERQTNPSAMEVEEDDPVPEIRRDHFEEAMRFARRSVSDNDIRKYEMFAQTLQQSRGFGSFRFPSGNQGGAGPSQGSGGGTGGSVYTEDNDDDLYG
Large screens that a line does not name were inactive; [ ] = remark or other dose.

CCn1c(SCC(=O)Nc2ccccc2OC)nc2ccccc2c1=O	eIF4E 4G PPI 69[fluorescence artefact?] (no result: Calb biofilm kill)
COc1cccc(/C=N/NC(=O)c2ccoc2C)c1	none
CC(C)(C)n1nnnc1CN1CCN2CCCC2C1 (stereo not drawn)	none (no result: Calb biofilm kill)
Cc1ccc(CNC(=O)c2cc3c(s2)CN(Cc2ccccc2)C3)cc1	none
CCOC(=O)c1cc(-c2cccc([N+](=O)[O-])c2)n[nH]1	14-3-3 Bad PPI 80.6
CC(C)Cn1c(N)c(C(=O)NCC2CCCO2)c2nc3ccccc3nc21 (stereo not drawn)	Hck Nef HTS 53.2 (not shown: Calb biofilm kill)
Nc1nc(C2C(=O)CCCC2=O)cs1	14-3-3 Bad PPI 70.6 (no result: Calb biofilm kill)
O=C(CSc1nnc(SCc2ccccc2)s1)N/N=C/c1ccc(Cl)cc1Cl	none
C#CCOCCOCCOCCNc1nc(N2CCN(C(=O)Cn3cc(CC(C)O)nn3)CC2)nc(N2CCN(C(=O)[C@H](CCCCN)n3cc(CCC(=O)O)nn3)CC2)n1 (stereo partly drawn)	14-3-3 Bad PPI 72
COCCCNCC(=O)c1c(N)n(Cc2ccccc2)c(=O)n(C)c1=O	14-3-3 Bad PPI 75.2 (no result: Calb biofilm kill)
O=S(=O)(c1ccc(Cl)c(Cl)c1)c1snnc1-c1ccccc1	p97 ATPase inh 23 (no result: Calb biofilm kill)
COc1ccc(C(=O)NC(=S)Nc2ccc(Cc3ccncc3)cc2)cc1	14-3-3 Bad PPI 81
CC(NC(=O)C1CCCN(S(=O)(=O)c2cnc[nH]2)C1)c1ccccc1 (stereo not drawn)	p97 ATPase inh 17.7 (no result: Calb biofilm kill)
CCCCOCCCn1c(-c2ccco2)nc2nc3ccccc3nc21	eIF4E 4G PPI 54.1 (no result: Calb biofilm kill)
C=CCn1cc(C(=O)OCC)c(=O)c2cc(F)c(F)cc21	none
CCOC(=O)CNC(=O)CSc1nccn1Cc1ccco1	none
O=C(Nc1cccc(Cl)c1)c1cc(N=Nc2ccc([N+](=O)[O-])cc2Cl)ccc1O	Hck Nef HTS 83, eIF4E 4G PPI 33
Cc1ccc2c(c1)C(c1ccccc1)N(C(=O)c1ccc3c(c1)OCO3)CC(=O)N2 (stereo not drawn)	none
COCCn1nnnc1CN1CCN2CCCC2C1 (stereo not drawn)	14-3-3 Bad PPI 86 (no result: Calb biofilm kill)
Cc1ccc(Oc2c(C(N)=O)cc([N+](=O)[O-])cc2[N+](=O)[O-])cc1	eIF4E 4G PPI 40[fluorescence artefact?]
Cc1ccc(NC(=S)N2CCOCC2)cc1	none
CCCCCCCCn1ccc(=N)cc1	none
CCOC(=O)c1cc2c(=O)n3ccccc3nc2n(CCCOC)c1=NC(=O)C(C)(C)C	Hck Nef HTS 159 (no result: Calb biofilm kill)
CCn1c(C)cc(/C=C2/SC(=S)NC2=O)c1C	none
CCC(=O)Oc1ccc2c(c1)OC1(OC(C)=O)OC(C)CC1=C2C (stereo not drawn)	Hck Nef HTS 157
O=C1c2ccccc2C(=O)c2c1ccc(C(=O)N1CCCCC1)c2NCCO	none (no result: Calb biofilm kill)
CC(=O)c1ccc(NC(=O)CN(C)CC(=O)Nc2cccc(F)c2)cc1	14-3-3 Bad PPI 90
CC1SC2(NC1=O)C1CC3CC(C1)CC2C3 (stereo not drawn)	none
CCOCCCn1c(=N)c(C(=O)Nc2cc(C)on2)cc2c(=O)n3ccccc3nc21	Hck Nef HTS 68 (no result: Calb biofilm kill, 14-3-3 Bad PPI, eIF4E 4G PPI)
Cc1ccc(-c2nn(CC(=O)NN3CCOCC3)c(=O)c3ccccc23)cc1	none
Nc1cc2nc[nH]c2cc1N	14-3-3 Bad PPI 92, eIF4E 4G PPI 36
CCCCC[C@H](O)/C=C/[C@H]1C=CC(=O)[C@@H]1C/C=C\CCCC(=O)O	Hck Nef HTS 57
O=C(N/N=C/c1ccc2c(c1)OCO2)c1cc2ccccc2o1	none
COc1ccccc1/C=C1\Oc2cc(OC(=O)N3CCOCC3)ccc2C1=O	none
O=c1/c(=C/c2ccc([N+](=O)[O-])cc2)sc2n1CCCN=2	14-3-3 Bad PPI 80 (no result: Calb biofilm kill)
N#Cc1cc(-c2ccccc2)nn1-c1ccccc1	14-3-3 Bad PPI 80.2[fluorescence artefact?], eIF4E 4G PPI 66.4[fluorescence artefact?] (no result: Calb biofilm kill)
CCn1c(CSc2nccn2C)nc2cc(C(=O)O)ccc21	14-3-3 Bad PPI 72 (no result: Calb biofilm kill)
CCN(CC)c1ccc2c(Cl)cc(=O)oc2c1	Hck Nef HTS 66.4 (not shown: Calb biofilm kill)
Cc1c(C)n(CC(O)CN2CCCCC2)c2ccccc12 (stereo not drawn)	none (no result: Calb biofilm kill)
c1ccc(CN(Cc2ccccc2)c2ncnc3c2nnn3Cc2ccccc2)cc1	none
Cc1oc(-c2ccccc2)nc1C(=O)O	none
COc1ccc(CNc2nc(S(=O)(=O)c3ccccc3)c(Cl)s2)cc1OC	none
CN(C)c1ccc(C(=O)Nc2ccc(CN3CCS(=O)(=O)CC3)cc2)cc1	none
Cn1cc([N+](=O)[O-])c(C(=O)N/N=C/c2ccc3c(c2)OCO3)n1	none
O=C(CSc1nnc(-c2ccccc2)o1)n1c2c(c3ccccc31)CCCC2	none (no result: Calb biofilm kill)
CCc1nn(C(C)C(=O)NCCc2ccc(OC)c(OC)c2)c(=O)c2cc3occc3n12 (stereo not drawn)	14-3-3 Bad PPI 89.4 (no result: Calb biofilm kill)
O=S(=O)(Nc1ccc(-c2nc3cccnc3s2)cc1)c1cccs1	Hck Nef HTS 116.0 (not shown: Calb biofilm kill)
CCCCn1c(=N)n(CC(=O)c2ccc(OC)cc2)c2ccccc21	eIF4E 4G PPI 83
CSCCC(NC(=O)c1ccc(Cl)cc1)C(=O)NC(C)(C)C (stereo not drawn)	none (no result: Calb biofilm kill)
CC(C)(C)Sc1ccc([N+](=O)[O-])cc1C(=O)Nc1ccncc1	none
C=CCOc1ccccc1CN1CCSCC1	14-3-3 Bad PPI 80 (no result: Calb biofilm kill)
Cc1cc(N2CCC3(CC2)OCCO3)n2nc(C)c(-c3ccc(Cl)cc3)c2n1	none (no result: Calb biofilm kill, 14-3-3 Bad PPI, eIF4E 4G PPI)
Cc1n[nH]c(=S)n(NC(=O)/C=C/C(=O)Nn2c(=S)[nH]nc(C)c2=O)c1=O	14-3-3 Bad PPI 85
CC(=O)c1ccc(NC(=O)/C(=C\c2cccs2)NC(=O)c2ccco2)cc1	14-3-3 Bad PPI 88
Clc1ccc(SCCn2cncn2)cc1	14-3-3 Bad PPI 73.3 (no result: Calb biofilm kill)
CN(CC(=O)Nc1ccc(F)c(F)c1F)c1cnccn1	none (no result: Calb biofilm kill)
OCCNCCOCCOc1ccccc1-c1ccccc1	none
N#CC1=C(N)Oc2n[nH]c(-c3cccnc3)c2C1c1ccc([N+](=O)[O-])o1 (stereo not drawn)	none
Cc1ccc([N+](=O)[O-])cc1N=C(c1cccc([N+](=O)[O-])c1)N1CCOCC1	PERK inh 9.5 (no result: Calb biofilm kill)
c1ccc2c(c1)oc1c(Nc3ccc(CN4CCOCC4)cc3)ncnc12	14-3-3 Bad PPI 79 (no result: Calb biofilm kill)
CCN(CC)c1ccc(/C=N/NC(=O)c2ccoc2C)cc1	Hck Nef HTS 60.6
Cc1c(Nc2nc(-c3cccc([N+](=O)[O-])c3)cs2)c(=O)n(-c2ccccc2)n1C	14-3-3 Bad PPI 87.8
CCS(=O)(=O)Nc1cccc(-c2nc3cccnc3s2)c1	none
CC(C)CNC(=O)c1cccc(NC(=O)COc2cccc([N+](=O)[O-])c2)c1	none
CNC(=O)c1nnn(Cc2ccccc2)c1NC(=O)C(F)(F)F	14-3-3 Bad PPI 77 (no result: Calb biofilm kill)
Cc1cc(C)cc(-n2c(N)c(C(=O)Nc3c(C)n(C)n(-c4ccccc4)c3=O)c3nc4ccccc4nc32)c1	Hck Nef HTS 54
COC(=O)[C@H]1[C@H]2C[C@@H]3c4[nH]c5cc(OC)ccc5c4CCN3C[C@H]2C[C@@H](OC(=O)c2ccc(N)cc2)[C@@H]1OC	none
N#Cc1c(NC(=O)CSc2nnc(-c3ccco3)n2-c2ccccc2)sc2c1CCC2	none (no result: Calb biofilm kill)
